Source: ChEMBL document CHEMBL2440012, “Design, synthesis and anticonvulsant properties of new N-Mannich bases derived from 3-phenylpyrrolidine-2,5-diones” (Bioorg Med Chem, 2013)
Calls of active or inactive are those of the source. The rule behind the calls is not given here.

Columns and labels:
Rattus norvegicus [1] = assay: Anticonvulsant activity in po dosed albino Sprague-Dawley rat assessed as protection against maximal electroshock-induced seizures; type: functional
Mus musculus [2] = assay: Anticonvulsant activity in ip dosed albino CF1 mouse assessed as protection against maximal electroshock-induced seizures in half or more animals measured after 4 hrs; type: functional; details: read-out: MED
How it was run: (§1)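 Male CF-1 mice given ip suspension in 0.5% methylcellulose/water at 30, 100 and 300 mg/kg; MES, scPTZ (pentylenetetrazole 85 mg/kg sc, CD97 dose for clonic seizures ≥5 s) and rotarod (inability to hold balance 1 min in each of three trials) assessed at 0.5 and 4 h; value is minimum dose active in half or more animals.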

Mus musculus [3] = assay: Toxicity in albino CF1 mouse assessed as myoclonic jerks at 300 mg/kg, ip measured after 0.5 hr by rotorod test; type: organism-based; design: dose 300 mg/kg, route intraperitoneal; details: in vivo
Mus musculus [4] = assay: Anticonvulsant activity in albino CF1 mouse assessed as protection against subcutaneous pentylenetetrazole-induced convulsion at 300 mg/kg, ip measured after 0.5 hrs; type: functional, organism-based; design: dose 300 mg/kg; how it was run: as §1
Mus musculus [5] = assay: Protection index, ratio of TD50 for neurotoxicity in ip dosed albino CF1 mouse by rotorod test to ED50 for anticonvulsant activity in ip dosed albino CF1 mouse by 6 Hz psychomotor seizure test; type: functional
Mus musculus [6] = assay: Anticonvulsant activity in albino CF1 mouse assessed as assessed as protection against 6 Hz psychomotor seizure at 75 mg/kg, ip after 4 hrs by minimal clonic seizure test; type: functional; details: route intraperitoneal
How it was run: (§2)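 Male CF-1 mice, groups of four, dosed ip in 0.5% methylcellulose/water suspension, then challenged by 6-Hz corneal stimulation at 32 mA (0.2 ms pulses, 3 s, constant current) at 0.25, 0.5, 1, 2 or 4 h; count of mice out of four protected from stunned posture/clonic seizure.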

Rattus norvegicus [7] = assay: Anticonvulsant activity in albino Sprague-Dawley rat assessed as protection against maximal electroshock-induced seizures at 30 mg/kg, po measured after 4 hrs; type: functional
How it was run: (§3)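 Male Sprague-Dawley rats, four per group, dosed p.o. at 30 mg/kg in 0.5% methylcellulose/water suspension; MES test at 0.25, 0.5, 1, 2 and 4 h, motor impairment examined in parallel; number of rats out of four protected.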

Rattus norvegicus [8] = assay: Anticonvulsant activity in albino Sprague-Dawley rat assessed as protection against maximal electroshock-induced seizures at 30 mg/kg, po measured after 1 hr; type: functional; how it was run: as §3
Mus musculus [9] = assay: Anticonvulsant activity in ip dosed albino CF1 mouse assessed as protection against maximal electroshock-induced seizures in half or more animals measured after 0.5 hr; type: functional; details: read-out: MED; how it was run: as §1
Rattus norvegicus [10] = assay: Anticonvulsant activity in albino Sprague-Dawley rat assessed as protection against maximal electroshock-induced seizures at 30 mg/kg, po measured after 0.5 hr; type: functional; how it was run: as §3
Rattus norvegicus [11] = assay: Anticonvulsant activity in po dosed albino Sprague-Dawley rat assessed as protection against subcutaneous pentylenetetrazole-induced convulsion; type: functional
Mus musculus [12] = assay: Anticonvulsant activity in albino CF1 mouse assessed as assessed as protection against 6 Hz psychomotor seizure at 75 mg/kg, ip after 2 hrs by minimal clonic seizure test; type: functional; details: route intraperitoneal; how it was run: as §2
Mus musculus [13] = assay: Neurotoxicity in ip dosed albino CF1 mouse assessed as minimum motor impairment in half or more animals measured after 0.5 hrs by rotorod test; type: toxicity, organism-based; details: in vivo; how it was run: as §1
Mus musculus [14] = assay: Anticonvulsant activity in albino CF1 mouse assessed as assessed as protection against 6 Hz psychomotor seizure at 75 mg/kg, ip after 1 hr by minimal clonic seizure test; type: functional; details: route intraperitoneal; how it was run: as §2
Mus musculus [15] = assay: Anticonvulsant activity against 6 Hz psychomotor seizure in ip dosed albino CF1 mouse by minimal clonic seizure test; type: functional
Mus musculus [16] = assay: Anticonvulsant activity against 6 Hz psychomotor seizure in ip dosed albino CF1 mouse assessed as time to peak effect by minimal clonic seizure test; type: functional
Mus musculus [17] = assay: Anticonvulsant activity in albino CF1 mouse assessed as assessed as protection against 6 Hz psychomotor seizure at 75 mg/kg, ip after 0.5 hr by minimal clonic seizure test; type: functional; details: route intraperitoneal; how it was run: as §2
[18] = Neurotoxicity in po dosed albino Sprague-Dawley rat assessed as minimum motor impairment by rotorod test; type: toxicity, organism-based; details: in vivo
Rattus norvegicus [19] = assay: Protection index, ratio of TD50 for neurotoxicity in po dosed albino Sprague-Dawley rat by rotorod test to ED50 for anticonvulsant activity in po dosed albino Sprague-Dawley rat by scPTZ test; type: functional
How it was run: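 Male Sprague-Dawley rats, compound suspended in 0.5% methylcellulose/water and given orally; tested at the time of peak effect. scPTZ: 70 mg/kg pentylenetetrazole sc; the end-point is clonic seizures lasting at least 5 s. Rotarod: motor impairment is failure to keep balance for 1 min in each of three trials. Groups of at least eight rats received several doses until at least three points fell within 10–90% effect. ED50, TD50 and 95% confidence intervals were derived by regression; PI = TD50/ED50.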

Rattus norvegicus [20] = assay: Neurotoxicity in po dosed albino Sprague-Dawley rat assessed as time to peak effect by rotorod test; type: toxicity, organism-based; details: in vivo
Rattus norvegicus [21] = assay: Protection index, ratio of TD50 for neurotoxicity in po dosed albino Sprague-Dawley rat by rotorod test to ED50 for anticonvulsant activity in po dosed albino Sprague-Dawley rat by MES test; type: functional
Rattus norvegicus [22] = assay: Anticonvulsant activity against […] subcutaneous pentylenetetrazole-induced convulsion in po dosed albino Sprague-Dawley rat assessed as time to peak effect; type: functional
Rattus norvegicus [23] = assay: Anticonvulsant activity in albino Sprague-Dawley rat assessed as protection against maximal electroshock-induced seizures at 30 mg/kg, po measured after 2 hrs; type: functional; how it was run: as §3
[24] = Neurotoxicity in ip dosed albino CF1 mouse by rotorod test; type: toxicity, organism-based; details: in vivo
Mus musculus [25] = assay: Anticonvulsant activity in albino CF1 mouse assessed as assessed as protection against 6 Hz psychomotor seizure at 75 mg/kg, ip after 0.25 hr by minimal clonic seizure test; type: functional; details: route intraperitoneal; how it was run: as §2
Rattus norvegicus [26] = assay: Anticonvulsant activity against maximal electroshock-induced seizures in po dosed albino Sprague-Dawley rat assessed as time to peak effect; type: functional
Mus musculus [27] = assay: Neurotoxicity in albino CF1 mouse assessed as minimum motor impairment at 300 mg/kg, ip measured after 4 hrs by rotorod test; type: toxicity, organism-based; design: dose 300 mg/kg, route intraperitoneal; details: in vivo; how it was run: as §1
Mus musculus [28] = assay: Neurotoxicity in ip dosed albino CF1 mouse assessed as time to peak effect by rotorod test; type: toxicity, organism-based; details: in vivo
Rattus norvegicus [29] = assay: Anticonvulsant activity in albino Sprague-Dawley rat assessed as protection against maximal electroshock-induced seizures at 30 mg/kg, po measured after 0.25 hr; type: functional; how it was run: as §3
Cytochrome P450 3A4 [30] = target: T1, Cytochrome P450 3A4 (Homo sapiens, UniProt P08684); assay: Inhibition of CYP3A4 (unknown origin) using 200 uM testosterone as substrate assessed as formation of 6-beta-OH-testosterone relative to control; type: ADME
Mus musculus [31] = assay: Anticonvulsant activity in albino CF1 mouse assessed as assessed as protection against 6 Hz psychomotor seizure at 100 mg/kg, ip after 4 hrs by minimal clonic seizure test; type: functional; details: route intraperitoneal; how it was run: as §2
Mus musculus [32] = assay: Anticonvulsant activity in albino CF1 mouse assessed as protection against maximal electroshock-induced seizures at 300 mg/kg, ip measured after 4 hrs; type: functional, organism-based; design: dose 300 mg/kg; how it was run: as §1
Rattus norvegicus [33] = assay: Anticonvulsant activity in albino rat assessed as protection against pilocarpine-induced status epilepticus at 400 mg/kg, ip measured 0.5 hrs post first stage 3 seizure; type: functional, organism-based; design: dose 400 mg/kg
How it was run: (§4)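 Male Sprague-Dawley rats (150–180 g) dosed ip, followed by challenge dose of pilocarpine; compound given relative to first stage III seizure (time zero or 0.5 h); outcome scored as protection or no protection, plus body-weight change 24 h after first stage III seizure.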

Mus musculus [34] = assay: Anticonvulsant activity in ip dosed albino CF1 mouse assessed as protection against subcutaneous pentylenetetrazole-induced convulsion in half or more animals measured after 0.5 hr; type: functional; details: albino CF1, 0.5 h, read-out: MED; how it was run: as §1
Mus musculus [35] = assay: Anticonvulsant activity in albino CF1 mouse assessed as assessed as protection against 6 Hz psychomotor seizure at 100 mg/kg, ip after 0.5 hr by minimal clonic seizure test; type: functional; details: route intraperitoneal; how it was run: as §2
Cytochrome P450 3A4 [36] = target: T1, Cytochrome P450 3A4; assay: Inhibition of CYP3A4 (unknown origin) using 50 uM testosterone as substrate assessed as formation of 6-beta-OH-testosterone relative to control; type: ADME
Mus musculus [37] = assay: Anticonvulsant activity in albino CF1 mouse assessed as assessed as protection against 6 Hz psychomotor seizure at 100 mg/kg, ip after 1 hr by minimal clonic seizure test; type: functional; details: route intraperitoneal; how it was run: as §2
Rattus norvegicus [38] = assay: Anticonvulsant activity in ip dosed albino rat assessed as protection against pilocarpine-induced status epilepticus measured 0.5 hrs post first stage 3 seizure; type: functional; how it was run: as §4
Mus musculus [39] = assay: Anticonvulsant activity in albino CF1 mouse assessed as assessed as protection against 6 Hz psychomotor seizure at 100 mg/kg, ip after 2 hrs by minimal clonic seizure test; type: functional; details: route intraperitoneal; how it was run: as §2
Mus musculus [40] = assay: Anticonvulsant activity in albino CF1 mouse assessed as assessed as protection against 6 Hz psychomotor seizure at 100 mg/kg, ip after 0.25 hr by minimal clonic seizure test; type: functional; details: route intraperitoneal; how it was run: as §2
Mus musculus [41] = assay: Anticonvulsant activity in ip dosed albino CF1 mouse assessed as protection against subcutaneous pentylenetetrazole-induced convulsion in half or more animals measured after 4 hrs; type: functional; details: albino CF1, 4 h, read-out: MED; how it was run: as §1

T1 sequence (P08684 whole entry): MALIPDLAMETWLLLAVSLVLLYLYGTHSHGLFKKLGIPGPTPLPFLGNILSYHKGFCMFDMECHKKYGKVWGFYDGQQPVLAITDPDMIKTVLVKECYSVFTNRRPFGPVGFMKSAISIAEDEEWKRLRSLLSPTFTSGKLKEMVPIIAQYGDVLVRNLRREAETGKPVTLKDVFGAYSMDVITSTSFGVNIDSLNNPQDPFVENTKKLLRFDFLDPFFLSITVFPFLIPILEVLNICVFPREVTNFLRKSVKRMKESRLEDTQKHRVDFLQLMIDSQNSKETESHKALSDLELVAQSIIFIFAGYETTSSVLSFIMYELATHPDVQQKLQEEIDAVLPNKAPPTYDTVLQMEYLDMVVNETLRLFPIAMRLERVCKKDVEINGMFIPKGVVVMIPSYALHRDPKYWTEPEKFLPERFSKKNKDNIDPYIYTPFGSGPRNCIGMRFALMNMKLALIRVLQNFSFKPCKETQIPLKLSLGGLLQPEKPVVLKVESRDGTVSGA

| SMILES | Ratio TD50/ED50 (Mus musculus [5]) | Activity (Rattus norvegicus [7]) | Activity (Rattus norvegicus [8]) | minimal effective dose (Mus musculus [9]) [mg/kg] | Activity (Rattus norvegicus [10]) | ED50 (Rattus norvegicus [11]) [mg/kg] | MED (Mus musculus [13]) [mg/kg] | ED50 (Mus musculus [15]) [mg/kg] | Time (Mus musculus [16]) [h] | Time (Rattus norvegicus [20]) [h] | Time (Rattus norvegicus [22]) [h] | Activity (Rattus norvegicus [23]) | TD50 [24] [mg/kg] | Time (Rattus norvegicus [26]) [h] | Activity (Mus musculus [27]) | Time (Mus musculus [28]) [h] | Activity (Rattus norvegicus [29]) | further results |
| --- | --- | --- | --- | --- | --- | --- | --- | --- | --- | --- | --- | --- | --- | --- | --- | --- | --- | --- |
| O=C1CC(c2ccccc2Cl)C(=O)N1CN1CCC(Cc2ccccc2)CC1 (racemic) | 3.26 | inactive | 75% | 300 | 75% | 107 | 300 | 84.6 | 0.5 | 1 | 1 | 25% | 275 | 1 | Non-toxic | 0.5 | 25% | ED50 (Rattus norvegicus [1]): 37.6 mg/kg; minimal effective dose (Mus musculus [2]): 100 mg/kg; MED (Mus musculus [3]): 100 mg/kg; Activity (Mus musculus [4]): inactive; Activity (Mus musculus [6]): 0%; Activity (Mus musculus [12]): 25%; Activity (Mus musculus [14]): 0%; Activity (Mus musculus [17]): 75%; TD50 [18]: > 500 mg/kg; Ratio TD50/ED50 (Rattus norvegicus [19]): >4.68; Ratio TD50/ED50 (Rattus norvegicus [21]): >13.28; Activity (Mus musculus [25]): 0% |
| O=C1CC(c2ccccc2)C(=O)N1CN1CCOCC1 (racemic) | 3.79 | inactive | inactive | 100 | inactive | – | 300 | 77.2 | 0.25 | – | – | inactive | 293 | – | Non-toxic | 0.25 | inactive | inhibition (INH) (Cytochrome P450 3A4 [30]): 19%; Activity (Mus musculus [31]): 0%; Activity (Mus musculus [32]): inactive; Activity (Rattus norvegicus [33]): Active; minimal effective dose (Mus musculus [34]): 300 mg/kg; Activity (Mus musculus [35]): 0%; inhibition (INH) (Cytochrome P450 3A4 [36]): 17%; Activity (Mus musculus [37]): 25%; ED50 (Rattus norvegicus [38]): 342 mg/kg; Activity (Mus musculus [39]): 0%; Activity (Mus musculus [40]): 75%; minimal effective dose (Mus musculus [41]): 300 mg/kg |
| CC[C@@H](C(N)=O)N1CCCC1=O | – | – | – | – | – | – | – | – | 1 | – | – | – | > 500 | – | – | 1 | – | – |
| CCCC(CCC)C(=O)O [VALPROIC ACID] | – | – | – | – | – | 646 | – | – | – | 1 | 1 | – | – | 1 | – | – | – | – |
